How the values were obtained:
[1] = Cytotoxicity against human A549 cells assessed as decrease in cell viability after 6 days by MTT assay; assay type: functional, cell-based; conditions: A549, 144 h
Outline: (§1)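 Cell lines from College of Pharmacy, Hebei University, grown in DMEM with 5% fetal bovine serum at 37 °C under 5% CO2. Viability read by MTT method, IC50 values derived. Epirubicin served as positive control.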

Colletotrichum truncatum = assay: Antifungal activity against Colletotrichum capsici after 4 to 14 days by serial dilution method; assay type: functional
Outline: (§2)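 Fungal strains kept on potato dextrose agar. Antifungal activity tested following NCCLS recommendations, with MIC values as the read-out. Prochloraz served as positive control.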

[2] = Antifungal activity against Pestallozzia theae after 4 to 14 days by serial dilution method; assay type: functional; outline: as §2
Alternaria brassicicola = assay: Antifungal activity against Alternaria brassicicola after 4 to 14 days by serial dilution method; assay type: functional; outline: as §2
[3] = Antifungal activity against Bipolaris oryzae after 4 to 14 days by serial dilution method; assay type: functional
Outline: (§3)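 Fungus maintained on potato dextrose agar. Antifungal activity determined as MIC following NCCLS (National […] for Clinical Laboratory Standards) recommendations, with prochloraz as the reference antifungal.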

[4] = Antifungal activity against Phytophthora parasitica var. nicotianae after 4 to 14 days by serial dilution method; assay type: functional; outline: as §2
[5] = Cytotoxicity against human HeLa cells assessed as decrease in cell viability after 6 days by MTT assay; assay type: functional, cell-based; conditions: 144 h; outline: as §1
Alternaria citri = assay: Antifungal activity against Alternaria citri after 4 to 14 days by serial dilution method; assay type: functional; outline: as §3
[6] = Cytotoxicity against human MCF7 cells assessed as decrease in cell viability after 6 days by MTT assay; assay type: functional, cell-based; conditions: MCF7, 144 h; outline: as §1
[7] = Antifungal activity against Ceratocystis paradoxa moreau after 4 to 14 days by serial dilution method; assay type: functional; conditions: Thielaviopsis; outline: as §2
[8] = Antifungal activity against Diaporthe medusaea nitschke after 4 to 14 days by serial dilution method; assay type: functional; conditions: Diaporthe rudis; outline: as §2
[9] = Antifungal activity against Exserohilum turcicum after 4 to 14 days by serial dilution method; assay type: functional; conditions: Setosphaeria turcica; outline: as §2

| SMILES | IC50 [1] [µM] | MIC (Colletotrichum truncatum) [µM] | MIC [2] [µM] | MIC (Alternaria brassicicola) [µM] | MIC [3] [µM] | MIC [4] [µM] | IC50 [5] [µM] | MIC (Alternaria citri) [µM] | IC50 [6] [µM] | MIC [7] [µM] | MIC [8] [µM] | MIC [9] [µM] |
| --- | --- | --- | --- | --- | --- | --- | --- | --- | --- | --- | --- | --- |
| COc1cc(OC)c2c(cc(O)c3cccc(O)c32)c1-c1ccc(O)c2c1ccc1cc(O)cc(OC)c12 | > 10 | > 400 | > 400 | > 400 | > 400 | > 400 | > 10 | > 400 | > 10 | > 400 | > 400 | > 400 |
| COc1c(O)cc2c(c1OC)-c1ccc(O)cc1CC2 [ERIANTHRIDIN] | > 10 | > 400 | > 400 | > 400 | > 400 | > 400 | > 10 | > 400 | > 10 | > 400 | > 400 | > 400 |
| COc1cc(O)cc2c1-c1c(O)cccc1CC2 [HIRCINOL] | > 10 | > 400 | > 400 | > 400 | > 400 | > 400 | > 10 | > 400 | > 10 | > 400 | > 400 | > 400 |

From ChEMBL document CHEMBL3860028, “Bioactive Phenanthrene and Bibenzyl Derivatives from the Stems of Dendrobium nobile” (J Nat Prod, 2016)
